Measured values as given in the EternaBench riboswitch data.

Tested on: MS2 coat protein
Test: apparent Kd, MS2 coat protein; higher = weaker binding; RNA-MaP array; FMN 200 µM where present
Summary of the method: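 Each design was made on Illumina sequencing-chip clusters by stalled E. coli RNA polymerase and titrated with SNAP-549-labelled MS2 coat protein from 0.7 or 1.5 nM, doubling to 3 µM, in the absence and then the presence of constant ligand. The buffer was 100 mM Tris-HCl pH 7.5, 80 mM KCl, 4 mM MgCl2, BSA, DTT, yeast tRNA and Tween-20. The apparent Kd is the median of filtered per-cluster fits of binding curves, with green signal normalised to red-channel RNA signal and control-cluster median Fmax.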

[1] = designed as: OFF switch for flavin mononucleotide, no ligand
[2] = ligand present: flavin mononucleotide, designed as: OFF switch for flavin mononucleotide
[3] = designed as: ON switch for flavin mononucleotide, no ligand
[4] = ligand present: flavin mononucleotide, designed as: ON switch for flavin mononucleotide

Row | Sequence | apparent Kd [1] [nM] | apparent Kd [2] [nM] | apparent Kd [3] [nM] | apparent Kd [4] [nM]
1 | GUAUCGUAUGUGAGGAUAUAUUUGUCCUUGGAUCUGUAGAAGGCACAUGAGGAUCACCCAUGUCCAAGUGGUCC | 27.6 | 27.7 | – | –
2 | GUAUCUUAUGUGAGGAUAUAUUAUGUCUUGGUGUAGUAGAAGGCACAUGAGGAUCACCCAUGUCCUAUUGGUCU | 40.9 | 116 | – | –
3 | GUAUGGAGUACAGGAUAUGUUAGUUUUAAGUGUAUUGGUUAUUACUUAAUUACAGAAGGGUAUUACAUGAGGAUCACCCAUGUA | – | – | 13.6 | 10.6
4 | GUAUUUGGUUAGGAUAUUGACUCGAGAUCGAGAUAAGAAGGAGCCACAUGAGGAUCACCCAUGUCUAUCCAAGA | 27 | 29.6 | – | –
5 | GUAUUUUAAGUAAGGAUAUACCUCUGGAAACAGAGGUAGAAGGUACAUGAGGAUCACCCAUGUUUCUCUUUUGG | 17 | 23.6 | – | –
6 | GUCAGCGCGUGAGGAUAUACAACACUGCUUCGGCAGUGUAUUAAGAUCACAUGAGGAUCACCCAUGUAGAAGGCACGAGCUGAU | 14 | 263 | – | –
7 | GUCAGCUCGCGAGGAUAUACAACACUGCUUCGGCAGUGUAUUAAGAUCACAUGAGGAUCACCCAUGUAGAAGGCACGAGCUGAU | 10.4 | 145 | – | –
8 | GUCAGCUCGGGAGGAUAUACAACACUGCUUCGGCAGUGUAUUAAGAUCACAUGAGGAUCACCCAUGUAGAAGGCACGAGCUGAU | 7.79 | 51 | – | –
9 | GUCAGCUCGUGAGGAUAUAAAACACUGCUUCGGCAGUGUAUUAAGAUCACAUGAGGAUCACCCAUGUAGAAGGCACGAGCUGAU | 5.05 | 6.38 | – | –
10 | GUCAGCUCGUGAGGAUAUACAACACUGCUUCGGCAGUGUAUUAAGAACACAUGAGGAUCACCCAUGUAGAAGGCACGAGCUGAU | 4.92 | 6.08 | – | –
11 | GUCAGCUCGUGAGGAUAUACAACACUGCUUCGGCAGUGUAUUAAGAUCACAUGAGGAUCACCCAUGUAGAAGGCACGAACUGAU | 12.9 | 212 | – | –
12 | GUCAGCUCGUGAGGAUAUACAACACUGCUUCGGCAGUGUAUUAAGAUCACAUGAGGAUCACCCAUGUAGAAGGCACGAGCUGAU | 42.1 | 832 | – | –
13 | GUCAGCUCGUGAGGAUAUACAACACUGCUUCGGCAGUGUAUUAAGAUCACAUGAGGAUCACCCAUGUAGAAGGCAUGAGCUGAU | 14.9 | 297 | – | –
14 | GUCAGCUCGUGAGGAUAUACAACACUGCUUCGGCAGUGUAUUAAGGUCACAUGAGGAUCACCCAUGUAGAAGGCACGAGCUGAU | 8.12 | 105 | – | –
15 | GUCAGCUCGUGAGGAUAUACAACACUGCUUCGGCAGUGUAUUACGAUCACAUGAGGAUCACCCAUGUAGAAGGCACGAGCUGAU | 15.2 | 307 | – | –
16 | GUCAGCUCGUGAGGAUAUACAACACUGCUUCGGCAGUGUAUUGAGAUCACAUGAGGAUCACCCAUGUAGAAGGCACGAGCUGAU | 12.9 | 225 | – | –
17 | GUCAGCUCGUGAGGAUAUACAACACUGCUUCGGCAGUGUGUUAAGAUCACAUGAGGAUCACCCAUGUAGAAGGCACGAGCUGAU | 7.69 | 88.9 | – | –
18 | GUCAGCUCGUGAGGAUAUACAACACUGCUUCGGCAGUUUAUUAAGAUCACAUGAGGAUCACCCAUGUAGAAGGCACGAGCUGAU | 14.4 | 264 | – | –
19 | GUCAGCUCGUGAGGAUAUACAACACUGCUUCGGCUGUGUAUUAAGAUCACAUGAGGAUCACCCAUGUAGAAGGCACGAGCUGAU | 13.5 | 202 | – | –
20 | GUCAGCUCGUGAGGAUAUACAACACUGCUUCGGGAGUGUAUUAAGAUCACAUGAGGAUCACCCAUGUAGAAGGCACGAGCUGAU | 15 | 254 | – | –
21 | GUCAGCUCGUGAGGAUAUACAUCACUGCUUCGGCAGUGUAUUAAGAGUACAUGAGGAUCACCCAUGUAGAAGGCACGAGCUGAU | 17.3 | 19.6 | – | –
22 | GUCAGCUCGUGAGGAUAUACAUGUGCUGGAAACAGCACUAUUAAGAUCACAUGAGGAUCACCCAUGUAGAAGGCACGAGCUGAU | 47.3 | 630 | – | –
23 | GUCAGCUCGUGAGGAUAUACAUGUGCUGGAAACAGCACUAUUAUGUUCACAUGAGGAUCACCCAUGUAGAAGGCACGAGCUGAU | 16.2 | 24.9 | – | –
24 | GUCAGCUCGUGAGGAUAUACCACACUGCUUCGGCAGUGUAUUAAGAUCACAUGAGGAUCACCCAUGUAGAAGGCACGAGCUGAU | 6.32 | 34.2 | – | –
25 | GUCAUCUCAUGAGGAUAUGCUCGGGUUUCCCGAGCAGAAGGCAUGUCAUACAUGAGGAUCACCCAUGUUGACAUUAAGAUUGUA | – | – | 4.78 | 5.04
26 | GUCAUGUCAGGAUAUGCUUAUGAUGAGUGCUCAGACAUGAUGCAGAAGGGACAUGAGGAUCACCCAUGUACUGA | 22.4 | 26.8 | – | –
27 | GUCCAACAUGAGGAUCACCCAUGUCAGGAUAUACCGGGCGAAAGAAAGGCCCAUAAGGGUAGAAGGGACGGUGU | 15.8 | 21 | – | –
28 | GUCCGAAGGGAGAAGGGCUAGGAGGUCCAGCUUAUGUGUGUUGCAACAUGAGGAUCACCCAUGUAGCAGGAUAUCCCUUGUACA | 54.2 | 267 | – | –

Row | Sequence | apparent Kd [1] [nM] | apparent Kd [2] [nM] | apparent Kd [3] [nM] | apparent Kd [4] [nM]
29 | GUCCUACAUGAGGAUCACCCAUGUCAGGAUAUGUAGCGUCCGGGCCAUAAGGCUCGGAGCAGAAGGGACAGGUG | 13.8 | 18.2 | – | –
30 | GUCGGAAACGACAAAAGUAUGGAUCCAGAAGGCAUGAUACAUGAGGAUCACCCAUGUCUAAGACAUGAGGAUAUGGAUCCAUAC | – | – | 13.7 | 4.77
31 | GUCGGAAACGACAAACGUAGCAUACGAGAAGGCUGAUCCGCGACAUGAGGAUCACCCAUGUAGUUAGAGGAUAUUGGAUGCUAC | – | – | 81.7 | 17.3
32 | GUCGGAAACGACAAUGAUAGGACUGAGGAUAUACAUAAAUAAUCCUCUACAUGAGGAUCACCCAUGUAGAAGGCAGUCCUAUCU | 19 | 24.6 | – | –
33 | GUCGGAAACGACAAUGAUAGGACUGAGGAUAUACAUAAGUAAGUCCUUACAUGAGGAUCACCCAUGUAGAAGGCAGUCCUAUCU | 43.9 | 502 | – | –
34 | GUCGUGUGAGGAUAUGGUUCGUCGCAGUGGCGGUCGGCGACCUAGAAGGCACAUGAGGAUCACCCAUGUAUGUG | 122 | 84 | – | –
35 | GUCUACAUGACAUGAGGAUCACCCAUGUGUUAUAUUUUUACUAAGGAUAUAUUUUUAAUGUUGAGAUAGAAGGUAGUUUCGGUC | 43 | 45.5 | – | –
36 | GUCUACCUAGGAUAUACAUGAGGAUCACCCAUGUAAAGUUUCGUAAAAAGAUAAUCGAGUAGAAGGAGGUGGAU | 20.3 | 20.9 | – | –
37 | GUCUUCCUAGGAUAUACAUGAGGAUCACCCAUGUAAAGUUUCGUCAAAGGAUAAUCGAGUAGAAGGAGGUGGAU | 15 | 17.2 | – | –
38 | GUGACGAAUGUAGGAUAUGCUGACCAAUGGUCAGCAGAAGGACAUGAGGAUCACCCAUGUCAUCCUUAUAAUGAAUAACGUCAC | 13.5 | 18.6 | – | –
39 | GUGACGAAUGUAGGAUAUGCUGAGGAUAACUCAGCAGAAGGACAUGAGGAUCACCCAUGUAAUCCUAAUAAUAAAUAACGUCAC | 12.7 | 18.3 | – | –
40 | GUGACGAUGUAAGGAUAUGCUGAGGAAUACUCAGCAGAAGGUACAUGAGGAUCACCCAUGUAACGUCACAAUAAUAAUAAUAAU | 13.3 | 24.1 | – | –
41 | GUGAGGUAAGGAUAUAGUAGUGAAGGUAAGAUAUGAGAAUGCUAGAAGGUACAUGAGGAUCACCCAUGUUCGGG | 117 | 116 | – | –
42 | GUGAGGUCAGGAUAUGCAUGGCGGGACUUGCGUCGUGGCGUGCAGAAGGGACAUGAGGAUCACCCAUGUGGAGU | 157 | 238 | – | –
43 | GUGAUACAUGAGGAUCACCCAUGUCACCUCACACGAGGAUAUCUGUGCAGUACUCAGUACGGAGAAGGCGUGGAAA | – | – | 96.7 | 26.4
44 | GUGCAUGUGCGAACUAACCCACAUGAGGAUCACCCAUGUAGGAGAAGGGUCCGGAGGUGCCGUGGACAGGAUAUCCUACGCCUU | 17.5 | 33.2 | – | –
45 | GUGCAUUCGUAGAAGGGUGACAUGAGGAUCACCCAUGUGCGCUGGGCUCGGGAGGCAUCAGCGCCACAGGAUAUACGAAGCACC | – | – | 66.8 | 48.6
46 | GUGCAUUCGUAGAAGGGUGACAUGAGGAUCACCCAUGUGCGCUGGGCUCGGGAUGCAUCAGCGCCACAGGAUAUACGAAGCACC | – | – | 117 | 106
47 | GUGCCUAACUAGAAGGCCGAUAGCAAAGCUAUCGGAGGAUAUGGGUUCCGGAAACGGACAUGAGGAUCACCCAUGUGGCACAAA | – | – | 86.5 | 12.8
48 | GUGCGUGGCUAGGAUAUUGUGGAGUUUAGUCAGCGAGAAGGGACUACAUGAGGAUCACCCAUGUGUAGUUGCUC | 212 | 198 | – | –
49 | GUGCGUGGCUAGGAUAUUGUGGAGUUUUGUCAGCGAGAAGGAGCCACAUGAGGAUCACCCAUGUGGUGUUGCUC | – | 67.5 | – | –
50 | GUGCUCGUGUAAGGAUAUGCAGCCGUUUCGGCUGCAGAAGGUACUAUAAUACAUGAGGAUCACCCAUGUCUCUAUAAUUUGGUG | – | – | 148 | 214
51 | GUGCUGCAACGGUGCACGAGACAUGAGGAUCACCCAUGUGACAGAAGGGACUUGUUAAAGGUAGGUCAGGAUAUGUCUUAAAAG | – | – | 191 | 53.1
52 | GUGCUUGUCGAAGGAUAUGGUUACAUGAGGAUCACCCAUGUUAUGCUUGGAAAAUUGUUUAGUUUCCAGAAGGUCGAUUAGUUG | 19.7 | 17.7 | – | –
53 | GUGCUUGUCGGAGGAUAUGGUUACAUGAGGAUCACCCAUGUUAUGCUUGGUUACUUGUUUAGUUUCCAGAAGGUCGGUUGGUUG | 61.1 | 71.2 | – | –
54 | GUGGAGUACGUAGGAUAUGUAGGAUAUUCCUACAUGAGGAUCACCCAUGUUAGCAUGGAAGAAGGACAGAAGGACGUGCUCCAG | – | – | 1180 | 15
55 | GUGGCGGCCACAGGAUAUACCCGCGGUAGCCUGGUAGAAGGGUGGUCUCUCAGUCACAACAUGAGGAUCACCCAUGUAGAAAUC | – | – | 25.8 | 35.5
